Results: ChEMBL document CHEMBL4428077, “Synthesis and Biological Evaluation of N-((1-(4-(Sulfonyl)piperazin-1-yl)cycloalkyl)methyl)benzamide Inhibitors of Glycine Transporter-1” (J Med Chem, 2016)

Assays:
[1] = Drug level in cynomolgus monkey CSF at 10 mg/kg, po measured at 1 hr post dose by LC-MS/MS analysis; assay type: ADME, organism-based, Macaca fascicularis, Cerebrospinal fluid; details: read-out: Drug uptake
Procedure, shortened: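 Cynomolgus monkeys (n = 3/group) fitted with subcutaneous CSF ports were dosed orally at 0.4−15.7 μmol/kg in 5% Solutol plus 20% Captisol in 25 mM PBS, pH 2. CSF (about 0.30 mL) and blood were sampled predose and at 0.5, 1, 2, 3, 4, 8, 12 and 24 h. Quantitation limit 1.0 ng/mL; mean ± SD.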

[2] = Tmax in cynomolgus monkey plasma at 5 mg/kg, po by LC-MS/MS analysis; assay type: ADME, organism-based, Macaca fascicularis
Procedure, shortened: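 Three female cynomolgus monkeys per group, single dose: IV 1.5 μmol/kg in 5% DMSO/10% Solutol in saline, pH 6.5 (2 mL/kg), or PO 7.8 μmol/kg in 5% Solutol in 20% Captisol, 25 mM PBS, pH 2 (5 mL/kg). Parameters come from plasma concentration–time data; mean ± SD.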

[3] = Protein binding in rat plasma; assay type: ADME, cell-free; details: read-out: PPB (converted)
Rattus norvegicus [4] = assay: In vivo inhibition of glycine transporter-1 in Sprague-Dawley rat assessed as increase in medial prefrontal cortex glycine level at 3 to 10 mg/kg, po administered through oral gavage measured after 80 to 300 mins by LC-MS/MS analysis relative to control; assay type: functional; parameters: scale not given: the % may be the effect or the level left
Procedure, shortened: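 Freely moving drug-naive adult male Sprague-Dawley rats, n = 5-6 per group, given 1.5, 4.7 or 15.7 μmol/kg by oral gavage at t = 0. Vehicle was 5% Solutol / 20% Captisol in 25 mM PBS, pH 2. mPFC dialysate was sampled over 5 h and analysed by HPLC-MS/MS. Values were normalized to basal levels (t = -80 to 0 min). Two-way repeated-measures ANOVA with Student-Newman-Keuls test.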

[5] = Drug level in po dosed Sprague-Dawley rat CSF measured 2 hrs post dose by LC-MS/MS analysis; assay type: ADME, organism-based, Cerebrospinal fluid; details: in vivo
[6] = Apparent terminal half life in cynomolgus monkey plasma at 1 mg/kg, iv or 5 mg/kg, po by LC-MS/MS analysis; assay type: ADME, organism-based, Macaca fascicularis; details: read-out: betat1/2(app) (converted)
Procedure, shortened: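 Single-dose PK in female cynomolgus monkeys, n = 3 per group: 1.5 μmol/kg IV in 5% DMSO/10% Solutol in saline, pH 6.5 (2 mL/kg), or 7.8 μmol/kg PO in 5% Solutol in 20% Captisol, 25 mM PBS, pH 2 (5 mL/kg). Plasma parameters reported as mean ± SD.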

Rattus norvegicus [7] = assay: In vivo inhibition of glycine transporter-1 in Sprague-Dawley rat assessed as CSF glycine level at 30 mg/kg, po measured 2 hrs post dose by LC-MS/MS analysis relative to control; assay type: functional; parameters: scale not given: the % may be the effect or the level left
Procedure, shortened: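 Drug-naive Sprague-Dawley rats, n = 5 per group, given acute oral doses of 0.4-160.9 μmol/kg (0.3-100 mg/kg). Vehicle was Solutol 5% in 20% Captisol / 25 mM PBS, pH 2. Killed 2 h post-dose. CSF glycine was quantified by LC-MS/MS with a deuterated-glycine standard and expressed as % vehicle control, mean ± SEM. Two-way ANOVA with Tukey test.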

[8] = Toxicity in Sprague-Dawley rat assessed as gross behavioral abnormality at 0.3 to 100 mg/kg, po; assay type: organism-based; details: in vivo
Procedure, shortened: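 Drug-naive Sprague–Dawley rats (n = 5/group) received a single oral dose of 0.4–160.9 μmol/kg in 5% Solutol plus 20% Captisol in 25 mM PBS, pH 2, and were watched for gross behavioral abnormalities until sacrifice at 2 h.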

[9] = Toxicity in Sprague-Dawley rat assessed as gross behavioral abnormality at 1 to 10 mg/kg, po qd for 5 days; assay type: organism-based; details: in vivo, 120 h
Procedure, shortened: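 Drug-naive Sprague–Dawley rats (n = 5/group) were dosed orally once daily for 5 days at 1.6, 4.8 or 16.1 μmol/kg in 5% Solutol/20% Captisol in 25 mM PBS, pH 2.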

[10] = Drug level in Sprague-Dawley rat brain at 100 mg/kg, po measured 2 hrs post dose by LC-MS/MS analysis; assay type: ADME, organism-based; details: read-out: Drug uptake
Procedure, shortened: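 Drug-naive Sprague−Dawley rats (n = 4−5/group) were dosed orally once in 5% Solutol plus 20% Captisol in 25 mM PBS, pH 2, and euthanized 2 h later by CO₂. CSF was drawn from the cisterna magna. Drug was measured in CSF, brain and plasma; data as mean ± SEM.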

[11] = Drug level in Sprague-Dawley rat plasma at 3 mg/kg, po qd for 5 days measured 2 hrs post last dose by LC-MS/MS analysis; assay type: ADME, organism-based
Procedure, shortened: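 Drug-naive Sprague−Dawley rats (n = 5/group) were dosed orally once daily for 5 days in 5% Solutol plus 20% Captisol in 25 mM PBS, pH 2, and sacrificed 2 h after the last dose. Drug was measured in CSF, brain and plasma; mean ± SEM.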

Rattus norvegicus [12] = assay: In vivo inhibition of glycine transporter-1 in Sprague-Dawley rat assessed as CSF glycine level at 1 mg/kg, po qd for 5 days measured 2 hrs post last dose by LC-MS/MS analysis relative to control; assay type: functional; parameters: scale not given: the % may be the effect or the level left
Procedure, shortened: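 Drug-naive Sprague-Dawley rats, n = 5 per group, dosed orally once daily for 5 days with vehicle or 1.6, 4.8 or 16.1 μmol/kg. Vehicle was 5% Solutol / 20% Captisol in 25 mM PBS, pH 2. Killed 2 h or 48 h after the last dose. CSF glycine was expressed as % of vehicle control (vehicle 2 h post last dose), mean ± SEM. Two-way ANOVA with Tukey test.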

concentration at 1 h [1] [ng/mL] | Tmax [2] [h] | fraction unbound [3] | Drug uptake [5] | half-life [6] [h] | concentration at 2 h [10] [nM] | concentration at 2 h [11] [nM] | SMILES | Activity (Rattus norvegicus [4]) [%] | Activity (Rattus norvegicus [7]) [%] | Activity [8] | Activity [9] | Activity (Rattus norvegicus [12]) [%]
5.9 | 1.67 | 0.13 | Dose-dependent effect | 6.27 | – | – | CC(NC(=O)c1ccc(C(F)(F)F)cc1Cl)C1(N2CCN(S(=O)(=O)c3cn(C)nn3)CC2)CCC(F)(F)CC1.Cl (single isomer, unassigned; (+)) | >150 | – | – | – | –
– | – | – | – | – | 46.3 | 122 | Cl.Cn1cc(S(=O)(=O)N2CCN(C3(CNC(=O)c4ccc(C(F)(F)F)cc4Cl)CCC(F)(F)CC3)CC2)nn1 | – | 317.2 | Non-Toxic | Non-Toxic | 188
